Experimental data taken from ChEMBL document CHEMBL2417428, “Cytotoxic psammaplysin analogues from a Suberea sp. marine sponge and the role of the spirooxepinisoxazoline in their activity” (2013).

Columns and labels:
Format in all cases: functional
NCI-H23 = assay: Cytotoxicity against human NCI-H23 cells after 48 hrs by sulforhodamine B assay; settings: NCI-H23, 48 h
Method in brief: (§1)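 Cells seeded in 96-well plates with test compounds or doxorubicin control and incubated 48 h. Fixed with 50% trichloroacetic acid, stained with 0.4% sulforhodamine B in 1% acetic acid, and washed with 1% acetic acid. Bound dye was extracted with 10 mM Tris base (pH 10.5) and absorbance read at 540 nm for growth inhibition.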

PC-3 = assay: Cytotoxicity against human PC3 cells after 48 hrs by sulforhodamine B assay; settings: PC-3, 48 h; method in brief: as §1
ACHN = assay: Cytotoxicity against human ACHN cells after 48 hrs by sulforhodamine B assay; method in brief: as §1
MDA-MB-231 = assay: Cytotoxicity against human MDA-MB-231 cells after 48 hrs by sulforhodamine B assay; settings: MDA-MB-231, 48 h; method in brief: as §1
HCT-15 = assay: Cytotoxicity against human HCT15 cells after 48 hrs by sulforhodamine B assay; settings: HCT-15, 48 h; method in brief: as §1
NUGC-3 = assay: Cytotoxicity against human NUGC3 cells after 48 hrs by sulforhodamine B assay; settings: NUGC-3, 48 h; method in brief: as §1

| Compound | GI50 (NCI-H23) [µM] | GI50 (PC-3) [µM] | GI50 (ACHN) [µM] | GI50 (MDA-MB-231) [µM] | GI50 (HCT-15) [µM] | GI50 (NUGC-3) [µM] |
| --- | --- | --- | --- | --- | --- | --- |
| N#CC(=O)NCCCOc1c(Br)cc(C(O)CN)cc1Br (configuration not stated) | > 70 | > 70 | > 70 | > 70 | > 70 | > 70 |
| COC1=C(Br)C[C@@]2(OC=C1Br)ON=C(C(=O)NCCCOc1c(Br)cc(CCNC=C3C(=O)C=CC3=O)cc1Br)[C@H]2O | 7 | 3.7 | 10.3 | 3.9 | 7.4 | 4 |
| COC1=C(Br)C[C@@]2(OC=C1Br)ON=C(C(=O)NCCCOc1c(Br)cc(C(O)CNC(=O)CCCCCCCCCCCC(C)C)cc1Br)[C@H]2O (some centres not stated) | 27 | 25 | 27 | 21 | 24 | 26 |
| COC1=C(Br)C[C@]2(OC=C1Br)ON=C(C(=O)NCCCOc1c(Br)cc(CCN/C=C3/C(=O)CC(Cl)C3=O)cc1Br)[C@@H]2O (mixture of isomers) | 6.4 | 2.3 | 3.3 | 1.2 | 3.3 | 3.5 |
| COC1=C(Br)C[C@]2(OC=C1Br)ON=C(C(=O)NCCCOc1c(Br)cc(C(O)CN/C=C3/C(=O)CC(Cl)C3=O)cc1Br)[C@@H]2O (mixture of isomers) [19-HYDROXYPSAMMAPLYSINE X] | 3.5 | 2.1 | 2.5 | 0.8 | 3.5 | 4 |
| COC1=C(Br)C[C@@]2(OC=C1Br)ON=C(C(=O)NCCCOc1c(Br)cc(C(O)CN)cc1Br)[C@H]2O (relative stereo) | 3.7 | 2.7 | 1.6 | 0.53 | 4 | 2.5 |
| COC1=C(Br)C[C@@]2(OC=C1Br)ON=C(C(=O)NCCCOc1c(Br)cc(CCN)cc1Br)[C@H]2O (relative stereo) | 12.4 | 6.9 | 5.1 | 4.3 | 3.9 | 3.8 |
| COC1=C(Br)C[C@@]2(OC=C1Br)ON=C(C(=O)NCCCOc1c(Br)cc(C(O)CNC=C3C(=O)C=CC3=O)cc1Br)[C@H]2O (some centres not stated) [19-HYDROXYPSAMMAPLYSINE E] | 3.6 | 1.4 | 2.3 | 0.51 | 3.8 | 2.3 |
| N#CC(=O)NCCCOc1c(Br)cc(CCN)cc1Br [CERATINAMINE] | > 70 | > 70 | > 70 | > 70 | > 70 | > 70 |
| COc1cccc2c1C(=O)c1c(O)c3c(c(O)c1C2=O)C[C@@](O)(C(=O)CO)C[C@@H]3O[C@H]1C[C@H](N)[C@H](O)[C@H](C)O1 [DOXORUBICIN] | 1.9 | 0.52 | 2 | 1.8 | 1.4 | 0.51 |
| NCCCOc1c(Br)cc(C(O)CN)cc1Br (configuration not stated) [HYDROXYMOLOKA'IAMINE] | > 70 | > 70 | > 70 | > 70 | > 70 | > 70 |
| NCCCOc1c(Br)cc(CCN)cc1Br [MOLOKA'IAMINE] | > 70 | > 70 | > 70 | > 70 | > 70 | > 70 |
